Experiment [1] relates to K562. Nature of the experiment: Cytotoxicity against K562 leukemia cell line done for 72 hr at 37 degree C with compound in MTS assay. The format is functional, cell-based, Homo sapiens. An outline of the steps:
(§1)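 Cells (2000–10000) seeded in RPMI-1640 for 24 h, then exponentially growing cells exposed to a range of concentrations (0.001–5 μM) for 72 h at 37 °C, 5% CO2. MTS (2 mg/mL) mixed with PMS (25 μM) added directly; after 3 h at 37 °C formazan absorbance read at 490 nm. IC50 taken from dose-response curves of percent growth versus untreated control.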

The test system of experiment [2] is SW-620. Nature of the experiment: Cytotoxicity against SW620 colon cancer cell line done for 72 h at 37 degree C with compound in MTS assay. The format is functional, cell-based, Homo sapiens. The gist of the method: as §1
Background: Formazan colour is commonly taken as a measure of viable cells.

Where a name gives a salt, the structure may show the parent alone. A value given as a limit tells only on which side of the number the result lay.

As to `COc1cccc2c1C(=O)c1c(O)c3c(c(O)c1C2=O)C[C@@](O)(C(C)=O)C[C@@H]3OC1CC(N)C(OC2CC(C)(OC)C(O)C(C)O2)C(C)O1` (stereo partly drawn), the concentration for half-maximal inhibition (IC50) (usually the concentration needed to halve the response being measured) in experiment [1] (Homo sapiens, K562, 72 h) was 21 nM; in experiment [2] (Homo sapiens, SW-620, 72 h), 11.4 nM.

As for `COc1cccc2c1C(=O)c1c(O)c3c(c(O)c1C2=O)C[C@@](O)(C(C)=O)C[C@@H]3OC1CC(N)C(OC2CC(O)C(O)C(CO)O2)C(C)O1` (stereo partly drawn), the IC50 is 1380 nM in experiment [1] (Homo sapiens, K562, 72 h) and above 1000 nM in experiment [2] (Homo sapiens, SW-620, 72 h).

For `COc1cccc2c1C(=O)c1c(O)c3c(c(O)c1C2=O)C[C@@](O)(C(C)=O)C[C@@H]3OC1CC(N)C(OC2OC(C)C(O)C(O)C2O)C(C)O1` (stereo partly drawn), the IC50 was above 4000 nM in experiment [1] (Homo sapiens, K562, 72 h) and above 1000 nM in experiment [2] (Homo sapiens, SW-620, 72 h).

Consider `COc1cccc2c1C(=O)c1c(O)c3c(c(O)c1C2=O)C[C@@](O)(C(C)=O)C[C@@H]3OC1CC(N)C(OC2CC(N=[N+]=[N-])C(O)C(C)O2)C(C)O1` (stereo partly drawn), for which the 50% inhibitory concentration (IC50) in experiment [1] (Homo sapiens, K562, 72 h) was found to be 31.3 nM; in experiment [2] (Homo sapiens, SW-620, 72 h) it was 60.3 nM.

For `COc1cccc2c1C(=O)c1c(O)c3c(c(O)c1C2=O)C[C@@](O)(C(C)=O)C[C@@H]3OC1CC(N)C(OC2CC(OC)C(O)C(C)O2)C(C)O1` (stereo in doubt; 1), the 50% inhibitory concentration (IC50) came out at 39.5 nM in experiment [1] (Homo sapiens, K562, 72 h) and 18.2 nM in experiment [2] (sw-620).

As to `COc1cccc2c1C(=O)c1c(O)c3c(c(O)c1C2=O)C[C@@](O)(C(C)=O)C[C@@H]3OC1CC(N)C(OC2CC(OC)C(O)C(C)O2)C(C)O1` (stereo in doubt; 2), the values for the concentration for half-maximal inhibition (IC50) in experiment [1] (k562) and in experiment [2] (sw-620) were 45.8 nM and 38.9 nM, respectively.

As for `COc1cccc2c1C(=O)c1c(O)c3c(c(O)c1C2=O)C[C@@](O)(C(C)=O)C[C@@H]3OC1CC(N)C(OC2CC(C)(O)C(O)C(C)O2)C(C)O1` (stereo in doubt; 3), the IC50 in experiment [1] (k562) stood at 44.3 nM; in experiment [2] (sw-620) it was 21.7 nM.

With `COc1cccc2c1C(=O)c1c(O)c3c(c(O)c1C2=O)C[C@@](O)(C(C)=O)C[C@@H]3OC1CC(N)C(OC2CC(C)(O)C(O)C(C)O2)C(C)O1` (stereo in doubt; 4), the IC50 in experiment [1] (k562) is 1530 nM; in experiment [2] (sw-620), above 1000 nM.

For `COc1cccc2c1C(=O)c1c(O)c3c(c(O)c1C2=O)C[C@@](O)(C(C)=O)C[C@@H]3O[C@H]1C[C@H](N)[C@H](O)[C@H](C)O1` [DAUNORUBICIN HYDROCHLORIDE], the concentration for half-maximal inhibition (IC50) is 15.6 nM in experiment [1] (Homo sapiens, K562, 72 h) and 8.6 nM in experiment [2] (Homo sapiens, SW-620, 72 h).

Values taken from ChEMBL document CHEMBL1145165, “Syntheses and biological activities of disaccharide daunorubicins” (J Med Chem, 2005).
